Screening data deposited in PubChem by several laboratories.
A3G deaminase = inhibitors of human APOBEC3G DNA deaminase | Q9HC16 | recombinant A3G, ssDNA deamination FAM/TAMRA fluorescence | inhibition, % at 20 µM | 330,000 tested, 0.28% active | AID 493012;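 active = inhibition of at least 40% at 20 µM, with no more than 30% in the related APOBEC3A deaminase screen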
Target sequence (Q9HC16 whole entry, looked up): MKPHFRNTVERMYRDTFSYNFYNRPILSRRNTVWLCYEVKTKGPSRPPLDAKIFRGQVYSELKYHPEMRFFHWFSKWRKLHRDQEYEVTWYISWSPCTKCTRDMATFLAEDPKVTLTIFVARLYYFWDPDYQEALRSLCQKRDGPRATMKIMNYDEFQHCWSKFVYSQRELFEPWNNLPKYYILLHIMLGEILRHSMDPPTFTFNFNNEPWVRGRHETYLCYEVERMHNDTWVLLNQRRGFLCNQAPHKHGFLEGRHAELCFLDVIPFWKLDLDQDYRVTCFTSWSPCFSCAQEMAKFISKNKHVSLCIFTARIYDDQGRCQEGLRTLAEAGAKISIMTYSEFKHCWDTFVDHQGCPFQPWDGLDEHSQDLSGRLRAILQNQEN
PfG6PD inh = PfG6PD (Plasmodium falciparum) enzyme inhibition; 350,000 tested, 0.78% active; inhibition, % at 20 µM; AID 504690; PfGluPho enzyme, NADPH resazurin-diaphorase fluorescence;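 active = inhibition reaching at least a set limit at 20 µM in the primary screen, cut at about 59% in these data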
PfM18AAP inh = blocks P. falciparum M18 aspartyl aminopeptidase; recombinant PfM18AAP, H-Glu-NHMec fluorogenic cleavage; inhibition, % at 7.35 µM; 290,000 tested, 1.2% active; AID 1822;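 active = inhibition above the campaign mean inhibition over all tested compounds plus 3 SD, cut at about 28% in these data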
A3A deaminase = inhibitors of human APOBEC3A DNA deaminase; P31941; recombinant A3A, FAM/TAMRA ssDNA deamination fluorescence; inhibition, % at 20 µM; 330,000 tested, 0.41% active; AID 493011;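 active = at least 40% inhibition at 20 µM here, with at most 30% in a related deaminase screen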
HKDC1 inh = blocks human hexokinase HKDC1 activity. Q2TB90. recombinant HKDC1, G6PDH/diaphorase resazurin coupled fluorescence. inhibition, % at 20 µM. 340,000 tested, 0.16% active. AID 493160;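 active = inhibition above about 35% when tested at 20 µM, limit read from the data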
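Test system: Recombinant HKDC1 (HK5) hexokinase enzyme, produced in-house | Input: HKDC1 at 5 µg/mL | Buffer or medium: Tris pH 8.0 buffer with MgCl2, Tween-20, BSA, BME | Schedule: 90 min reaction incubation at room temperature, dark | Technique: Resazurin-to-resorufin fluorescence via G6PDH and diaphorase coupling, 525/613 nm | Controls: DMSO wells with and without enzyme mix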
SUMO HTRF inh = SUMOylation inhibition. P63279. HTRF SUMOylation assay, SAE1/SAE2 + UBC9, in vitro. inhibition, % at 35 µM. AID 2006. 290,000 tested, 0.36% active; in the data active = inhibition above about 50%, passing the limit was not always enough
Target sequence (P63279 whole entry, looked up): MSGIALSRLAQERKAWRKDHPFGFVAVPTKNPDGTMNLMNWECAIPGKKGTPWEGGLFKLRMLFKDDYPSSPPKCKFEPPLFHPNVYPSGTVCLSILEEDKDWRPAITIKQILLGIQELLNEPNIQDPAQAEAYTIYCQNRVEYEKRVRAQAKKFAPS
PfGluPho conf = PfG6PD inhibition, single-dose confirmed; shares compounds with PfG6PD inh; recombinant PfGluPho, NADPH-diaphorase-resazurin fluorescence; inhibition, % at 20 µM; 2,400 tested, 34% active; AID 504753;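 active = inhibition of at least 50% at 20 µM in any single replicate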
Diaph ctr 10uM = inhibits diaphorase or oxidizes, flagging false PfG6PD hits; shares compounds with PfG6PD inh; diaphorase-coupled resazurin reduction, fluorescence, NADPH 10 uM; inhibition, % at 20 µM; 820 tested, 39% active; AID 504862;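 active = average inhibition reaching 50% or more with the compound at 20 µM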;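 note: resorufin red fluorescence formed as diaphorase reduces resazurin using NADPH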
Diaph ctr 30uM = counter-screen for P. falciparum G6PD inhibitors: diaphorase inhibitors, oxidizers; shares compounds with PfG6PD inh; 820 tested, 29% active; Diaphorase/resazurin coupled assay, resorufin fluorescence, 30 uM NADPH; inhibition, % at 20 µM;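 active = inhibition averaging 50% or more, tested at 20 µM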
A number is an active result; . = inactive; / = no result shown. Rows were chosen to be rich in hits. Some 2.4% of all compounds tested hit in one or more screens of this group.

SMILES	A3G deaminase	PfG6PD inh	PfM18AAP inh	A3A deaminase	HKDC1 inh	SUMO HTRF inh	PfGluPho conf	others
CC(C)(C)Nc1nc(-c2ccc3c(c2)CCN3C(=O)C2CC2)cs1	.	70	.	.	.	.	.
Cc1ccc(C(=O)N2CC=C(c3ccccc3)CC2)o1	.	.	/	.	.	/	/
CCOc1cc(C(=O)NCc2ccco2)cc(OCC)c1OCC	.	.	.	.	.	.	/
COC(=O)c1c(-c2cccnc2)csc1NC(=O)c1cc(C)on1	.	62	.	.	.	.	.
OCCCNc1c2c(nc3cc(-c4ccc(Cl)cc4)nn13)CCC2	.	69.9	.	.	.	.	.
O=C(CBr)c1ccc([N+](=O)[O-])c(CS(=O)(=O)c2ccc(Cl)cc2)c1	.	80	.	.	.	.	74	Diaph ctr 10uM=.;Diaph ctr 30uM=.
CC1N(C)c2cccc3cccc(c23)N1C	.	69	.	.	.	.	53	Diaph ctr 10uM=.;Diaph ctr 30uM=.
Cc1cccn2c(=O)c3cc(C(=O)NCC4CCCO4)n(C)c3nc12 (stereo unspecified)	/	/	.	/	/	/	/
COc1cccc(/C=N/NC(=O)c2c(C)nc3ccc(Cl)cn23)c1O	.	.	.	.	.	.	/
CC1C/C(=N\NC(=S)NCc2ccccc2)CC(C)(C)C1 (stereo unspecified)	.	.	.	.	.	.	/
Cc1nc2ccc(NC(=O)N3CCSCC3)cc2nc1C	.	.	.	.	.	.	/
Cc1ccc(N2C(=O)C3C4C=CC(CC4)C3C2=O)cc1[N+](=O)[O-] (stereo unspecified)	.	.	.	.	.	.	/
COc1cccc(CNc2ccc3[nH]c(=O)[nH]c3c2)c1OCc1ccccc1Cl	.	65.4	.	.	.	.	49.8	Diaph ctr 10uM=.;Diaph ctr 30uM=.
COC(=O)CN(c1ccc(C)c(Cl)c1)S(C)(=O)=O	.	.	.	.	.	.	/
CN(CC(=O)Nc1ccc(Cl)c(Cl)c1)C(=O)C1CCC1	.	75.1	/	.	.	/	.
c1ccc(C2Nc3cccc4cccc(c34)N2)cc1	.	.	.	.	.	.	/
Cc1ccc(/C=C/C(=O)N2CCN(S(=O)(=O)c3cccs3)CC2)o1	.	73	.	.	.	.	.
COc1ccccc1N(C(C)=O)C1=C(Cl)C(=O)c2ccccc2C1=O	/	123	/	/	/	/	115	Diaph ctr 10uM=92;Diaph ctr 30uM=92
COc1ccc(NC(=S)Nc2ccc3nc(C)c(C)nc3c2)cc1	.	.	.	.	.	.	/
O=c1cc(CSc2nc3cc(Cl)ccc3o2)nc2sccn12	.	80	.	.	.	.	.
c1ccc(Cc2nn3c(COc4ccccc4)nnc3s2)cc1	.	63	.	.	.	.	.
Cc1n[nH]c(C)c1N1C(=O)c2cccc3cc(Br)cc(c23)C1=O	.	.	.	.	.	.	/
COc1ccc(OCC(O)CNC(=O)c2ccccc2)cc1 (stereo unspecified)	.	.	.	.	.	.	/
Cc1c(C(=O)Nc2nnc(C(F)(F)F)s2)oc2ccccc12	.	104	/	.	.	.	71	Diaph ctr 10uM=83;Diaph ctr 30uM=68
O=C(Nc1ccc2nc(-c3ccc(Br)o3)[nH]c2c1)c1ccco1	.	70	.	.	.	.	.
SMILES	A3G deaminase	PfG6PD inh	PfM18AAP inh	A3A deaminase	HKDC1 inh	SUMO HTRF inh	PfGluPho conf	others
Cc1cc(Nc2ccc(Cl)cc2)nc(N)n1	.	63	.	.	.	.	.
Nc1ccc(O)c([N+](=O)[O-])c1	.	.	/	.	.	/	/
Cc1ccc(S(=O)(=O)NNc2nc3ccccc3nc2C(F)(F)F)cc1	.	64.7	.	.	.	.	.
N#Cc1ccc(/C=N/N=C(N)N)cc1	.	.	.	.	.	.	/
Oc1ccc(C(=S)N2CCCCCC2)cc1	.	.	.	.	.	.	/
O=[N+]([O-])c1ccccc1C1Nc2cccc3cccc(c23)N1	.	67	.	.	.	.	.
O=[N+]([O-])c1cccc(C(=Nc2ccccc2Cl)NO)c1	.	.	.	.	.	.	/
N#Cc1c(N2CCCC2)nc(N)c2c(N)nc(N3CCCC3)cc12	.	107	.	.	.	100	.
Cc1nc2cc(NS(=O)(=O)c3cccc4cccnc34)ccc2s1	.	60.9	.	.	.	.	.
Cn1c(=O)c2c(nc(Oc3ccc4ccccc4c3)n2C)n(C)c1=O	.	.	.	.	.	.	/
CC(C)CNC(=O)COc1ccccc1[N+](=O)[O-]	.	.	.	.	.	.	/
CCc1nnc(N/N=C/c2ccc(O)c(OC)c2)n1N	.	71.7	.	.	.	.	.
Cn1c(C(=O)NCCCN2CCCCCC2)cc2c(=O)n(C)c3ccccc3c21	.	60.0	.	.	.	.	.
CC1=CC(C)(C)Nc2ccc(OC(=O)CN3C(=O)CCC3=O)cc21	.	62.1	.	.	.	.	51.6	Diaph ctr 10uM=.;Diaph ctr 30uM=.
CCOc1ccccc1C=NNC(=O)CCCCC(=O)NN=Cc1ccccc1OCC	/	125	/	/	.	/	78	Diaph ctr 10uM=.;Diaph ctr 30uM=54
COC(=O)Sc1nc(N2CCOCC2)c2c(c1C#N)CC(C)(C)OC2	.	.	.	.	.	.	.
OC(C#Cc1ccccn1)c1cccs1 (stereo unspecified)	.	.	.	.	.	.	/
CC1(C)CC(=O)C(C=NCCN2CCN(C3CC(=O)N(c4ccc(F)cc4)C3=O)CC2)=C(O)C1 (stereo unspecified)	.	.	.	.	.	.	/
O=C(COC(=O)c1ccccc1C(=O)c1ccccc1)NCc1ccc(F)cc1	.	.	.	.	.	.	/
C=CCNc1ncnc2c1cnn2-c1cccc(C)c1	.	.	.	.	.	.	/
COc1ccccc1N1CSC2=C(C#N)C(c3ccc(SC)cc3)CC(=O)N2C1 (stereo unspecified)	.	67.5	30.3	.	.	.	51.9	Diaph ctr 10uM=.;Diaph ctr 30uM=.
NCC(O)c1ccc(O)c(O)c1 (stereo unspecified)	/	.	/	/	.	/	/
Cc1ccc(Nc2cc(C)c(O)c(C)c2)cc1	.	107.3	.	.	.	.	69.3	Diaph ctr 10uM=61.7;Diaph ctr 30uM=.
CCOC(=O)c1cnc2ccc(OCC)cc2c1NCc1ccccc1	.	66	.	.	.	.	.
N=c1c2ccccc2nnn1-c1ccccc1[N+](=O)[O-]	/	.	/	/	.	/	/
COC1C=CC(CNC(=O)c2cc3c(=O)n4cccc(C)c4nc3n2C)(OC)O1 (stereo unspecified)	.	79	.	.	.	.	.
